Test results taken from ChEMBL document CHEMBL2311285, “3-Thiomorpholin-8-oxo-8H-acenaphtho [1,2-b] pyrrole-9-carbonitrile (S1) derivatives as pan-Bcl-2-inhibitors of Bcl-2, Bcl-xL and Mcl-1” (Bioorg Med Chem, 2013).
≈ marks a conversion by molar mass, not a printed value. Calls of active or inactive are those of the source. The calls are words filed in the database; no cut-off is given here.

Assays:
Bcl-2-like protein 1 = Bcl-2-like protein 1 (Homo sapiens, UniProt Q07817); experiment: Binding affinity to N-terminal 8xHis tagged cBcl-XL (unknown origin) expressed in Escherichia coli BL21 (DE3) by ELISA
Bcl-2-like protein 1, sequence (Q07817 whole entry): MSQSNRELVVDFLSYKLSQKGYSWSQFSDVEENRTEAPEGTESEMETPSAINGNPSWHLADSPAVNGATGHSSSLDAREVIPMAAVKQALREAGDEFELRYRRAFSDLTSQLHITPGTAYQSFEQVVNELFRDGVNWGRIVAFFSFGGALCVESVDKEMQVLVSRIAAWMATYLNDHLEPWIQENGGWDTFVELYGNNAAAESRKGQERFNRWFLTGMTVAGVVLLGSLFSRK

[1] = target: T1, Apoptosis regulator Bcl-2 (Homo sapiens, UniProt P10415); experiment: Binding affinity to human Bcl-2 (unknown origin) by biotin-Bim displacement based ELISA
T1 sequence (P10415 whole entry): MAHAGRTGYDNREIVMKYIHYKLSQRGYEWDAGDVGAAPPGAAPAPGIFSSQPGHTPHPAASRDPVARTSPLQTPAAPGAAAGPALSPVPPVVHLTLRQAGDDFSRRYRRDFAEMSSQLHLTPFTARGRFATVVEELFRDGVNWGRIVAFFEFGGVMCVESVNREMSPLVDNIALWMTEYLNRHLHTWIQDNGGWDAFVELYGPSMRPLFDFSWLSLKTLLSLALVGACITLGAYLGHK

[2] = target: T1, Apoptosis regulator Bcl-2; experiment: Binding affinity to human Bcl-2 (unknown origin) by ITC assay
[3] = target: T2, Induced myeloid leukemia cell differentiation protein Mcl-1 (Homo sapiens, UniProt Q07820); experiment: Binding affinity to cMcl-1 (residues 171 to 327) (unknown origin) by biotin-Bim displacement based ELISA
T2 sequence (Q07820 whole entry, the tested form may be a part): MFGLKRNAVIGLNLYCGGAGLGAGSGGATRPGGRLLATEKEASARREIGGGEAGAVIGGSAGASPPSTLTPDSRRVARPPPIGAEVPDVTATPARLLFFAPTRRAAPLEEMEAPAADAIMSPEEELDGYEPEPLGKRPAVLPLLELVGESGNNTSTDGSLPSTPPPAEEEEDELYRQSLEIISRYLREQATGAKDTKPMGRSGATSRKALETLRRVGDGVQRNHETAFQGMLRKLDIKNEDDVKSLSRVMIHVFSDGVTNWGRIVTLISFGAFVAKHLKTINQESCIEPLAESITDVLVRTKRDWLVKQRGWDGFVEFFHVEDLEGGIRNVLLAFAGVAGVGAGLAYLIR
How it was run: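 Competitive ELISA: biotin-Bim (residues 81-106) at 0.09 µg/mL in blocking buffer bound to streptavidin-coated wells for 1.5 h. Serial compound dilutions (from 10 mM DMSO stock) containing 0.01% Triton X-100 preincubated 1 h with 20 nM His-tagged protein in PBS, then transferred to wells for 2 h. Anti-His-HRP added for 1 h, then TMB for 30 min, stopped with H2SO4. Room temperature throughout.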

[4] = target: T2, Induced myeloid leukemia cell differentiation protein Mcl-1; experiment: Binding affinity to cMcl-1 (residues 171 to 327) (unknown origin) by ITC assay
How it was run: (§1)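 ITC at 25 °C in 20 mM Tris pH 8.0, 150 mM NaCl, 1% DMSO. For wild-type versus R263A comparison, 16 × 2.5 µL injections of 500 µM compound into 50 µM protein. Data were corrected against a buffer-only cell titrated with compound and fitted to a one-site model to give Kd.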

MCF7 = experiment: Induction of apoptosis in human MCF7 cells assessed as cytochrome c release at 5 uM incubated for 12 hrs in presence of Bax/Bak ShRNA by Western blotting method; type: functional, cell-based
How it was run: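 Wild-type MCF-7 cells and Bax/Bak shRNA-transfected MCF-7 cells were treated with 5 µM compound. Cytochrome c was detected by western blot in the S-100 cytosolic fraction, obtained from digitonin lysis and centrifugation.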

[5] = Solubility in 1% DMSO/H2O; type: physicochemical
HL-60 = experiment: Induction of apoptosis in human HL60 cells assessed as cytochrome c release at 5 uM incubated for 12 hrs by Western blotting method; type: functional, cell-based
How it was run: (§2)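 Cells treated 12 h with 5 µM compound, then lysed in digitonin lysis buffer. After centrifugation, the cytosolic supernatant (S-100) was probed for cytochrome c by western blot. A parallel harvest was used for Mcl-1/Bak and Bcl-2/Bax co-immunoprecipitation.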

K562 = experiment: Induction of apoptosis in human K562 cells assessed as cytochrome c release at 5 uM incubated for 12 hrs by Western blotting method; type: functional, cell-based; how it was run: as §2
[6] = target: Induced myeloid leukemia cell differentiation protein Mcl-1 (Homo sapiens, UniProt Q07820, R263A); experiment: Binding affinity to cMcl-1 R263A mutant (unknown origin) by ITC assay; type: single protein; how it was run: as §1
Induced myeloid leukemia cell differentiation protein Mcl-1 (Homo sapiens, UniProt Q07820, R263A), sequence (Q07820 whole entry R263A): as the sequence (Q07820 whole entry, the tested form may be a part) above, with R263A counted along it

Row | SMILES | IC50 (Bcl-2-like protein 1) | IC50 [1] | Kd [2] | IC50 [3] | Kd ([4]; read-out: pKd (converted)) | Activity (MCF7) | Kd ([4]; read-out: Kd) | solubility [5] | Activity (HL-60) | Activity (K562) | Kd [6]
1 | CC(C)c1ccc(Oc2ccc3c4c(cccc24)C2=NC(=O)C(NCCCc4ccccc4)=C23)cc1 | 0.037 µM | 0.042 µM | 0.0417 µM | 0.039 µM | 0.0389 µM | – | – | – | – | – | –
2 | O=C1N=C2C(=C1NCCCc1ccccc1)c1ccc(Sc3ccc(OO)cc3)c3cccc2c13 | 0.053 µM | 0.057 µM | 0.0575 µM | 0.042 µM | 0.0417 µM | – | – | – | – | – | –
3 | Cc1cc2c(C(C)C)c(O)c(O)c(C=O)c2c(O)c1-c1c(C)cc2c(C(C)C)c(O)c(O)c(C=O)c2c1O [GOSSYPOL] | – | – | – | – | – | Active | 2.32 µM | – | – | – | –
4 | CCOC(=O)C1=C2C(=NC1=O)c1cccc3c(N4CCSCC4)ccc2c13 | – | 2.2 µM | – | > 10 µM | – | – | – | – | – | – | –
5 | CCCCNC1=C2C(=NC1=O)c1cccc3c(Sc4ccc(N)cc4)ccc2c13 | 0.165 µM | 0.19 µM | 0.191 µM | 0.05 µM | 0.0501 µM | inactive | 0.512 µM | 27 µg/mL (≈ 67.6 µM) | Active | Active | 12.8 µM
6 | O=C1N=C2C(=C1NCc1ccccc1)c1ccc(N3CCSCC3)c3cccc2c13 | – | > 10 µM | – | 0.521 µM | – | – | – | – | – | – | –
7 | CCCCNC1=C2C(=NC1=O)c1cccc3c(Sc4ccc(OC)cc4)ccc2c13 | 0.315 µM | 0.356 µM | 0.355 µM | 0.15 µM | 0.151 µM | – | – | – | – | – | –
8 | CCCOC(=O)C1=C2C(=NC1=O)c1cccc3c(N4CCSCC4)ccc2c13 | – | 2.1 µM | – | > 10 µM | – | – | – | – | – | – | –
9 | O=C1N=C2C(=C1NCCCCCc1ccccc1)c1ccc(N3CCSCC3)c3cccc2c13 | – | 1.3 µM | – | 1.1 µM | – | – | – | – | – | – | –
10 | CCCCCCNC1=C2C(=NC1=O)c1cccc3c(Sc4ccc(N)cc4)ccc2c13 | 0.071 µM | 0.08 µM | 0.0794 µM | 0.03 µM | 0.0295 µM | – | – | – | – | – | –
11 | CCCCCCNC1=C2C(=NC1=O)c1cccc3c(N4CCSCC4)ccc2c13 | 0.085 µM | 0.096 µM | 0.0955 µM | 0.037 µM | 0.0372 µM | – | – | – | – | – | –
12 | COc1ccc(Sc2ccc3c4c(cccc24)C2=NC(=O)C(C#N)=C23)cc1 | 0.833 µM | 0.945 µM | 0.955 µM | 0.388 µM | 0.389 µM | – | – | – | – | – | –
13 | CC(C)c1ccc(Oc2ccc3c4c(cccc24)C2=NC(=O)C(C#N)=C23)cc1 | 0.65 µM | 0.739 µM | 0.759 µM | 0.321 µM | 0.324 µM | – | – | – | – | – | –
14 | N#CC1=C2C(=NC1=O)c1cccc3c(N4CCSCC4)ccc2c13 | 0.625 µM | 0.715 µM | 0.708 µM | 0.095 µM | 0.0955 µM | – | 0.954 µM | 2 µg/mL (≈ 6.04 µM) | – | – | 28.7 µM
15 | N#CC1=C2C(=NC1=O)c1cccc3c(Sc4ccc(N)cc4)ccc2c13 | 0.291 µM | 0.331 µM | 0.331 µM | 0.09 µM | 0.0912 µM | – | – | – | – | – | –
16 | CCCCCCNC1=C2C(=NC1=O)c1cccc3c(Sc4ccc(OC)cc4)ccc2c13 | 0.181 µM | 0.206 µM | 0.204 µM | 0.078 µM | 0.0776 µM | – | – | – | – | – | –
17 | CCCCNC1=C2C(=NC1=O)c1cccc3c(Oc4ccc(C(C)C)cc4)ccc2c13 | 0.283 µM | 0.322 µM | 0.324 µM | 0.141 µM | 0.141 µM | – | – | – | – | – | –
18 | CCCCNC1=C2C(=NC1=O)c1cccc3c(N4CCSCC4)ccc2c13 | 0.171 µM | 0.198 µM | 0.2 µM | 0.079 µM | 0.0794 µM | – | – | – | – | – | –
19 | Nc1ccc(Sc2ccc3c4c(cccc24)C2=NC(=O)C(NCCCc4ccccc4)=C23)cc1 | 0.018 µM | 0.02 µM | 0.02 µM | 0.01 µM | 0.01 µM | inactive | 0.105 µM | 18 µg/mL (≈ 39 µM) | Active | Active | 2.34 µM
20 | CCCCCCNC1=C2C(=NC1=O)c1cccc3c(Oc4ccc(C(C)C)cc4)ccc2c13 | 0.162 µM | 0.184 µM | 0.182 µM | 0.075 µM | 0.0794 µM | – | 0.802 µM | – | – | – | 19.2 µM
21 | O=C1N=C2C(=C1NCCCc1ccccc1)c1ccc(N3CCSCC3)c3cccc2c13 | 0.043 µM | 0.049 µM | 0.049 µM | 0.015 µM | 0.0151 µM | – | – | – | – | – | –
22 | CC(C)NC1=C2C(=NC1=O)c1cccc3c(N4CCSCC4)ccc2c13 | – | > 10 µM | – | 2.5 µM | – | – | – | – | – | – | –
23 | CCCCCNC1=C2C(=NC1=O)c1cccc3c(N4CCSCC4)ccc2c13 | – | – | – | 0.037 µM | – | – | – | – | – | – | –
